# Screens (PubChem BioAssay)
# RGS4 pot: RGS4 potentiation or activation | actives 0.92% (n = 310,000) | B-score at 10 µM | HEK293 M3R/inducible RGS4, carbachol calcium flux Fluo4; hits give low values;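 active means B-score of the integrated calcium signal more than 4 SD below the library mean, with starting fluorescence not abnormally high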;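 further: negative B-score means reduced calcium response which marks RGS4 activation or potentiation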
#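 Assay system: HEK293 FlpIn-TREx cells, stable M3R, doxycycline-inducible RGS4 / Probe or stimulus: carbachol, ECmax concentration / Times: overnight RGS4 induction, 30 min dye load 37 °C, 20 min compound RT / Signal: kinetic calcium fluorescence imaging with Fluo4-AM dye, 2 µM / Measure: Agonist-evoked peak-minus-minimum fluorescence over baseline, integrated ratio, B score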
# RGS4 block: inhibitors of human RGS4; HEK293 M3R/RGS4 inducible, Fluo-4 calcium flux; hits give high values; triggered by carbachol at its EC20; B-score at 10 µM; actives 0.45% (n = 310,000);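 active means B-score, a plate-corrected calcium signal, over three deviations above library mean, with baseline fluorescence within five deviations of library mean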;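 further: RGS4 expression induced by doxycycline in cells with stable M3 receptor; B-score is computed from the integrated fluorescence ratio over baseline after carbachol; higher B-score means a larger calcium signal and so more RGS4 inhibition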
# Target sequence (P49798 whole entry, looked up): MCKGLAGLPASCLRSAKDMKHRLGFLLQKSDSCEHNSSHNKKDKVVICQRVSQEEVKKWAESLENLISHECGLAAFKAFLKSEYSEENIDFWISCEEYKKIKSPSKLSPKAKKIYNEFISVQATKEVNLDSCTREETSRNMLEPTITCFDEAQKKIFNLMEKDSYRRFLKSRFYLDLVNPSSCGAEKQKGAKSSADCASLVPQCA
# MrgX1 allo act: human MrgX1 positive allosteric modulation, primary screen | MrgX1-HEK293, Fluo-4 calcium flux, FDSS; hits give high values | B-score at 10 µM | actives 0.63% (n = 310,000);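 active means plate-corrected calcium response at least 3 library SD above typical, normal starting fluorescence, not activating the receptor alone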;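 further: compound read alongside a low EC10 to EC30 dose of BAM8-22 agonist; peak minus trough fluorescence over baseline measured at the second addition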
# MrgX1 antag: antagonists of human MrgX1 receptor; Q96LB2; MRGX1-HEK293 calcium flux, Fluo-4, BAM8-22 antagonism; hits give low values; B-score at 10 µM; actives 1.3% (n = 310,000);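 active means calcium-response B-score plate-corrected more than 3 library SD below zero, starting fluorescence within 5 deviations, no agonist response on first addition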;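 further: peak minus trough fluorescence over baseline after final BAM8-22 challenge near maximal dose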
# PHOSPHO1 inh: inhibitors of human PHOSPHO1 phosphatase | inhibition, % at 13.3 µM | recombinant PHOSPHO1, absorbance phosphatase assay | actives 1.1% (n = 290,000) | Q8TCT1; in the data active means inhibition above about 60%
# Target sequence (Q8TCT1 whole entry, looked up): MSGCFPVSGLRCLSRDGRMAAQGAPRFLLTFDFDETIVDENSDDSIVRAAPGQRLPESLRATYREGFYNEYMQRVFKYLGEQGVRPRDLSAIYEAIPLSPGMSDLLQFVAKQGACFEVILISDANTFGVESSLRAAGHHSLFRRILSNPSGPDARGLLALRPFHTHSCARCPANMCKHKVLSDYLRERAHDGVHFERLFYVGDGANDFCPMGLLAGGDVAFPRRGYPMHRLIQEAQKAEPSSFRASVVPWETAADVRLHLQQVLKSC
# MrgX1 ag: activates human MrgX1 receptor signaling | Q96LB2 | actives 0.44% (n = 310,000) | AID 588627 | MrgX1-HEK293 cells, Fluo-4 calcium fluorescence, agonist mode; hits give high values | B-score at 10 µM;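 active means calcium response B-score plate-corrected fluorescence ratio at least 3 library SD, with starting fluorescence B-score inside 5 SD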
#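 Material: HEK293 cells stably expressing human MrgX1 receptor | Quantity: 15,000 cells per well | Times: Cells plated overnight, dye loaded 0.5 h 37 °C, 0.5 h room temperature | Measured by: Kinetic Fluo-4 NW fluorescence of intracellular calcium | Control set: Positive and negative controls per plate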
# RGS4 block valid: RGS4 inhibitor validation; shares compounds with RGS4 block; HEK293 M3R/RGS4, carbachol calcium Fluo-4 fluorescence; carbachol added at its EC20; 0 = buffer wells, 100 = carbachol control; calcium response, % at 10 µM; actives 65% (n = 1,700); AID 492999;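 active means duplicate-averaged calcium response above the buffer-only control mean plus 5 SD of those controls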;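 further: integrated fluorescence ratio F max minus min over baseline F0; higher response in RGS4-induced cells means RGS4 inhibition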
# RGS4 uninduced: non-induced cell nonspecific activity of RGS4 inhibitors | shares compounds with RGS4 block | actives 20% (n = 1,900) | HEK293 M3R non-induced, carbachol calcium Fluo-4; submaximal (EC20) carbachol stimulus; buffer wells 0%, carbachol control wells 100% | AID 493000 | activity (percent), % at 10 µM; call rule not given here;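 further: RGS4 induction absent so cells express M3R without RGS4; higher means more calcium signal and flags a non-specific hit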
# RGS4 inh ctr2: second RGS4 inhibitor counter-screen in uninduced cells lacking carbachol | shares compounds with RGS4 block | AID 493001 | actives 22% (n = 1,900) | calcium response (agonist-mode artifact), % at 10 µM | HEK293 M3R/RGS4 non-induced, Fluo-4 calcium, no carbachol; normalised: buffer wells 0%, carbachol wells 100%;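 active means duplicate-averaged calcium rise in uninduced cells above buffer wells' mean plus 5 SD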
# A number is an active result; – = inactive; · = no result shown. Sampled rows, rich in hits. Any-hit rate of the full collection: about 4.5%.
SMILES,RGS4 pot,RGS4 block,MrgX1 allo act,MrgX1 antag,PHOSPHO1 inh,MrgX1 ag,RGS4 block valid,RGS4 uninduced,RGS4 inh ctr2
c1ccc(-c2[nH]ncc2CN2CCc3ccccc3C2)cc1,–,–,–,–,–,–,·,·,·
O=C(CCl)Nc1nc(-c2ccco2)c(-c2ccco2)s1,–,5.8,–,–,–,–,–,–,–
NC(=O)Cn1c(=O)n(CC(=O)N2CCCCC2)c(=O)c2sccc21,–,–,–,–,–,–,·,·,·
Cc1ccc(C)c(N(CC(=O)NCc2ccco2)C(=O)CNS(=O)(=O)c2ccc(F)cc2)c1,–,–,–,–,–,–,·,·,·
Cc1nn(CC(C)C)c2sc(C(=O)NC3CC(C)(C)NC(C)(C)C3)cc12,–,–,–,–,–,–,·,·,·
C[C@H](NC(N)=O)C(=O)Nc1ccc2c(c1)OCO2,–,–,–,–,–,–,·,·,·
Cc1c(CCOC(=O)C23CC4CC(CC(C)(C4)C2)C3)sc[n+]1Cc1ccccc1,–,–,–,–,–,–,·,·,·
O=C(COc1ccccc1)Nc1nnc(S(=O)(=O)N2CCCCCC2)s1,–,–,–,–,–,–,·,·,·
Nc1ccc(CCc2ccc(N)cc2)cc1,–,–,–,–,·,–,·,·,·
CCOc1ccc(/C=N/NC(=O)c2nnn(-c3nonc3N)c2-c2ccc(OCC)cc2)cc1,–,–,–,–,–,–,–,–,–
O=C(CCN1CCc2ccccc2C(c2ccccc2)C1)c1ccc2c(c1)OCCO2 (stereo not drawn),–,15,–,–,–,43,10%,–,14%
Cc1cc(=O)oc2c3c(cc(OCC(=O)N[C@@H](C)C(=O)O)c12)OC(C)(C)CC3,–,–,–,–,–,–,·,–,–
CCCCn1c(SCC(=O)NCc2ccccc2)nc2ccc(N3CCOCC3)cc2c1=O,–,–,–,–,–,–,–,–,–
CC1(C)CC(=O)C(C(C2=C(O)CC(C)(C)CC2=O)c2ccc(Br)s2)C(=O)C1 (stereo not drawn),–,18.1,–,–,–,–,87.5%,–,74.0%
CC(C)(C)c1cc(N2CCOCC2)n2ncc(-c3ccccc3)c2n1,–,–,–,–,–,–,–,–,–
CCc1nnc(NC(=O)c2cc(C)nc3ccccc23)s1,–,–,–,–,–,–,·,·,·
O=C(c1ccco1)N1CCCN(Cc2cn[nH]c2-c2ccc(-c3ccccc3)cc2)CC1,–,4.9,–,–,–,–,10%,–,–
CCOc1cccc(-c2c(C(=O)N/N=C/c3ccoc3)nnn2-c2nonc2N)c1,–,–,–,–,–,–,–,–,–
COc1ccc(C)cc1NC(=O)C(Sc1nnnn1C)c1ccccc1 (stereo not drawn),–,–,–,–,–,–,·,·,·
COc1ccc(OC)c(S(=O)(=O)N2CCC(C(=O)N3CCOCC3)CC2)c1,–,–,–,–,–,–,–,–,–
CCC(=O)N1CCc2cc(S(=O)(=O)NCCC(=O)N3CCN(c4ccccc4)CC3)ccc21,–,–,–,–,–,–,·,·,·
Nc1nc(Cl)cc(N2CCCC2)n1,–,–,–,–,–,–,·,·,·
